According to ChEMBL document CHEMBL4373630, “Rapid kill assessment of an N-arylated NH125 analogue against drug-resistant microorganisms” (Medchemcomm, 2019):
Calls of active or inactive are those of the source. The calls are words filed in the database; no cut-off is given here.

What was measured:
[1] = Cytotoxicity against human HEK293 cells after 48 hrs by MTT assay; format: cell-based
Method in brief: (§1)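 HEK 293 cells, 10^4 per well, in DMEM with 10% FBS and penicillin/streptomycin, were left overnight at 37 °C under 5% CO2. MTT was added for 3 h and dissolved in DMSO, then OD570 was read. Six replicates per treatment; percent kill = (1 – test OD570/untreated OD570) × 100%; CC50 taken as the half-maximal toxic concentration.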

HEK293 = test: Cytotoxicity against human HEK293 cells assessed as reduction in viability at 25 uM after 48 hrs by MTT assay relative to control; format: cell-based; settings: hek293, 48 h; method in brief: as §1
Staphylococcus aureus [2] = test: Antibacterial activity against methicillin-resistant Staphylococcus aureus ATCC BAA 1707 after 16 to 18 hrs by CLSI protocol based broth microdilution assay; format: functional
[3] = test system: Staphylococcus epidermidis; test: Antibacterial activity against methicillin-resistant Staphylococcus epidermidis ATCC 35984 after 16 to 18 hrs by CLSI protocol based broth microdilution assay; format: functional
Enterococcus faecium [4] = test: Antibacterial activity against vancomycin-resistant Enterococcus faecium ATCC 700221 after 16 to 18 hrs by CLSI protocol based broth microdilution assay; format: functional
Acinetobacter baumannii [5] = test: Antibacterial activity against multidrug-resistant Acinetobacter baumannii ATCC 1794 after 16 to 18 hrs by CLSI protocol based broth microdilution assay; format: functional
Klebsiella pneumoniae = test: Antibacterial activity against Klebsiella pneumoniae ATCC 13883 after 16 to 18 hrs by CLSI protocol based broth microdilution assay; format: functional
Escherichia coli = test: Antibacterial activity against Escherichia coli clinical isolate UAEC-1 after 16 to 18 hrs by CLSI protocol based broth microdilution assay; format: functional
Staphylococcus aureus [6] = test: (§2) Bactericidal activity against methicillin-resistant Staphylococcus aureus ATCC BAA 1707 assessed as as reduction in bacterial load by measuring reduction in colony forming units at 50 uM preincubated for 1 min followed by subculturing and further incubated for over night by time-kill kinetic assay; format: functional
Method in brief: (§3)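 Overnight culture diluted 1:1000 into LB containing compound at the set concentration or DMSO vehicle alone, then shaken at 250 rpm at 37 °C. At 1, 3, 5 and 10 min, aliquots were serially diluted and plated on LB 1.5% agar and incubated overnight at 37 °C. CFU/mL were taken from plates with 30–300 colonies and compared with vehicle control. Three replicates came from separate colonies.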

Staphylococcus aureus [7] = test: Bactericidal activity against methicillin-resistant Staphylococcus aureus ATCC BAA 1707 assessed as as reduction in bacterial load by measuring reduction in colony forming units at 50 uM preincubated for 3 min followed by subculturing and further incubated for over night by time-kill kinetic assay; format: functional; method in brief: as §3
Staphylococcus aureus [8] = test: as §2, with “for 5 to 10” for “for 1”; format: functional; method in brief: as §3
[9] = test system: Staphylococcus epidermidis; test: as §2, with “epidermidis” for “aureus”, “35984” for “BAA 1707”, “5 to 10” for “1”; format: functional; method in brief: as §3
Enterococcus faecium [10] = test: Bactericidal activity vancomycin-resistant Enterococcus faecium ATCC 700221 assessed as as reduction in bacterial load by measuring reduction in colony forming units at 50 uM preincubated for 5 to 10 min followed by subculturing and further incubated for over night by time-kill kinetic assay; format: functional; method in brief: as §3
Acinetobacter baumannii [11] = test: Bactericidal activity against multidrug-resistant Acinetobacter baumannii ATCC 1794 assessed as as reduction in bacterial load by measuring reduction in colony forming units at 50 uM preincubated for 5 min followed by subculturing and further incubated for over night by time-kill kinetic assay; format: functional; method in brief: as §3
Acinetobacter baumannii [12] = test: Bactericidal activity against multidrug-resistant Acinetobacter baumannii ATCC 1794 assessed as as reduction in bacterial load by measuring reduction in colony forming units at 50 uM preincubated for 10 min followed by subculturing and further incubated for over night by time-kill kinetic assay; format: functional; method in brief: as §3
[13] = test system: Staphylococcus epidermidis; test: Bactericidal activity against methicillin-resistant Staphylococcus epidermidis ATCC 35984 at 50 uM after 5 to 10 mins by time-kill kinetic assay relative to control; format: functional; method in brief: as §3
Enterococcus faecium [14] = test: Bactericidal activity vancomycin-resistant Enterococcus faecium ATCC 700221 at 50 uM after 5 to 10 mins by time-kill kinetic assay relative to control; format: functional; method in brief: as §3
Cryptococcus neoformans [15] = test: Fungicidal activity against Cryptococcus neoformans ATCC 66031 at 50 uM after 5 to 10 mins by time-kill kinetic assay relative to control; format: functional
Method in brief: (§4)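 C. neoformans ATCC 66031 was streaked on YPD agar for two days at 37 °C, and single colonies were grown overnight in YPD at 37 °C, 250 rpm. Overnight cultures were diluted in fresh YPD with compound in DMSO at 50 μM final, or DMSO alone, and kept at 37 °C, 250 rpm. Aliquots were diluted and plated on YPD agar, and colonies counted after 1–2 days at 37 °C. Triplicate; CFU per mL.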

Staphylococcus aureus [16] = test: Antibacterial activity against methicillin-resistant Staphylococcus aureus ATCC BAA 1707 at 50 uM treated with 18 days old solution of test compound for 10 mins relative to control; format: functional
Method in brief: (§5)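 Compound was prepared at 50 μM in LB and stored on the shelf for 18 days or 111 days. Exponentially growing MRSA 1707 (overnight culture diluted 1:1000 in LB) was exposed to the stored solution for 10 min at 37 °C with 250 rpm shaking. Aliquots were serially diluted, plated on LB agar and incubated overnight at 37 °C. CFU/mL were compared with vehicle control.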

Staphylococcus aureus [17] = test: as §2, with “Antibacterial” for “Bactericidal”, “treated with 111 days old solution of test compound” for “preincubated”, “10 mins” for “1 min”; format: functional, organism-based; method in brief: as §5
Staphylococcus aureus [18] = test: Antibacterial activity against methicillin-resistant Staphylococcus aureus ATCC BAA 1707 at 50 uM treated with 111 days old solution of test compound for 10 mins relative to control; format: functional; method in brief: as §5
Staphylococcus aureus [19] = test: as §2, with “Antibacterial” for “Bactericidal”, “treated with 18 days old solution of test compound” for “preincubated”, “10 mins” for “1 min”; format: functional; method in brief: as §5
Cryptococcus neoformans [20] = test: Fungicidal activity against Cryptococcus neoformans ATCC 66031 assessed as as reduction in bacterial load by measuring reduction in colony forming units at 50 uM preincubated for 5 to 10 min followed by subculturing and further incubated for 1 or 2 days by time-kill kinetic assay; format: functional; method in brief: as §4
Staphylococcus aureus [21] = test: Bactericidal activity against methicillin-resistant Staphylococcus aureus ATCC BAA 1707 assessed as as reduction in bacterial load by measuring reduction in colony forming units at 20 uM preincubated for 5 min followed by subculturing and further incubated for over night by time-kill kinetic assay; format: functional; method in brief: as §3
Staphylococcus aureus [22] = test: Bactericidal activity against methicillin-resistant Staphylococcus aureus ATCC BAA 1707 assessed as as reduction in bacterial load by measuring reduction in colony forming units at 20 uM preincubated for 10min followed by subculturing and further incubated for over night by time-kill kinetic assay; format: functional; method in brief: as §3
Staphylococcus aureus [23] = test: Bactericidal activity against methicillin-resistant Staphylococcus aureus ATCC BAA 1707 assessed as as reduction in bacterial load by measuring reduction in colony forming units at 5 uM preincubated for 5 min followed by subculturing and further incubated for over night by time-kill kinetic assay; format: functional; method in brief: as §3
Staphylococcus aureus [24] = test: Bactericidal activity against methicillin-resistant Staphylococcus aureus ATCC BAA 1707 assessed as as reduction in bacterial load by measuring reduction in colony forming units at 5 uM preincubated for 10 min followed by subculturing and further incubated for over night by time-kill kinetic assay; format: functional; method in brief: as §3
Staphylococcus aureus [25] = test: Bactericidal activity against methicillin-resistant Staphylococcus aureus ATCC BAA 1707 at 50 uM after 1 min by time-kill kinetic assay relative to control; format: functional; method in brief: as §3
Staphylococcus aureus [26] = test: Bactericidal activity against methicillin-resistant Staphylococcus aureus ATCC BAA 1707 at 50 uM after 3 mins by time-kill kinetic assay relative to control; format: functional; method in brief: as §3
Staphylococcus aureus [27] = test: Bactericidal activity against methicillin-resistant Staphylococcus aureus ATCC BAA 1707 at 50 uM after 5 to 10 mins by time-kill kinetic assay relative to control; format: functional; method in brief: as §3
Acinetobacter baumannii [28] = test: Bactericidal activity against multidrug-resistant Acinetobacter baumannii ATCC 1794 at 50 uM after 5 mins by time-kill kinetic assay relative to control; format: functional; method in brief: as §3
Acinetobacter baumannii [29] = test: Bactericidal activity against multidrug-resistant Acinetobacter baumannii ATCC 1794 at 50 uM after 10 mins by time-kill kinetic assay relative to control; format: functional; method in brief: as §3
Staphylococcus aureus [30] = test: Bactericidal activity against methicillin-resistant Staphylococcus aureus ATCC BAA 1707 at 20 uM after 5 mins by time-kill kinetic assay relative to control; format: functional; method in brief: as §3
Staphylococcus aureus [31] = test: Bactericidal activity against methicillin-resistant Staphylococcus aureus ATCC BAA 1707 at 20 uM after 10 mins by time-kill kinetic assay relative to control; format: functional; method in brief: as §3
Staphylococcus aureus [32] = test: Bactericidal activity against methicillin-resistant Staphylococcus aureus ATCC BAA 1707 at 5 uM after 10 mins by time-kill kinetic assay relative to control; format: functional; method in brief: as §3

CCCCCCCCCCCCCCCC[n+]1ccn(Cc2ccccc2)c1C.[I-]
CC50 at 48 h [1]: 2.41 µM | Activity (HEK293): 100%

CCCCCCCCCCCCCCCCn1cc[n+](-c2ccccc2)c1C
CC50 at 48 h [1]: < 1.56 µM | MIC (Staphylococcus aureus [2]): 1.56 µM | MIC [3]: 1.17 µM | MIC (Enterococcus faecium [4]): 3.13 µM | MIC (Acinetobacter baumannii [5]): 12.5 µM | MIC (Klebsiella pneumoniae): 6.25 µM | MIC (Escherichia coli): 6.25 µM | Activity (Staphylococcus aureus [6]): 4 log10CFU/ml | Activity (Staphylococcus aureus [7]): 4 log10CFU/ml | Activity (Staphylococcus aureus [8]): >6 log10CFU/ml | Activity [9]: 6 log10CFU/ml | Activity (Enterococcus faecium [10]): 6 log10CFU/ml | Activity (Acinetobacter baumannii [11]): 3 log10CFU/ml | Activity (Acinetobacter baumannii [12]): >6 log10CFU/ml | Activity [13]: 99.9999% | Activity (Enterococcus faecium [14]): 99.9999% | Activity (Cryptococcus neoformans [15]): 100% | Activity (Staphylococcus aureus [16]): >99% | Activity (Staphylococcus aureus [17]): Active | Activity (Staphylococcus aureus [18]): >99% | Activity (Staphylococcus aureus [19]): >3 log10CFU/ml | Activity (Cryptococcus neoformans [20]): 7 log10CFU/ml | Activity (Staphylococcus aureus [21]): 3 log10CFU/ml | Activity (Staphylococcus aureus [22]): 4 log10CFU/ml | Activity (Staphylococcus aureus [23]): <1 log10CFU/ml | Activity (Staphylococcus aureus [24]): 1 log10CFU/ml | Activity (Staphylococcus aureus [25]): 99.99% | Activity (Staphylococcus aureus [26]): 99.99% | Activity (Staphylococcus aureus [27]): 100% | Activity (Acinetobacter baumannii [28]): 99.9% | Activity (Acinetobacter baumannii [29]): >99.9999% | Activity (Staphylococcus aureus [30]): 99.9% | Activity (Staphylococcus aureus [31]): 99.99% | Activity (Staphylococcus aureus [32]): 90% | Activity (HEK293): 100%

CCCCCCCCCCCCCCCC[N+](C)(C)Cc1ccccc1.[Cl-] [CETALKONIUM CHLORIDE]
CC50 at 48 h [1]: 6.84 µM | Activity (Staphylococcus aureus [6]): 4 log10CFU/ml | Activity (Staphylococcus aureus [7]): 4 log10CFU/ml | Activity (Staphylococcus aureus [8]): >6 log10CFU/ml | Activity (Staphylococcus aureus [16]): >99% | Activity (Staphylococcus aureus [17]): Active | Activity (Staphylococcus aureus [18]): >99% | Activity (Staphylococcus aureus [19]): >3 log10CFU/ml | Activity (Staphylococcus aureus [25]): 99.99% | Activity (Staphylococcus aureus [26]): 99.99% | Activity (Staphylococcus aureus [27]): 100% | Activity (HEK293): 100%
